{"source": "paper PMC5669264", "about": "(Journal of medicinal chemistry, 2017)", "key": {"[1]": {"system": "formalin-induced nociceptive behavior", "test": "Formalin test", "assay_type": "in vivo", "settings": "mice; for effect of the combination of 28 and 31 in formalin test: 28 1 mg/kg ip + 31 1 mg/kg ip"}, "[2]": {"system": "formalin-induced nociceptive behavior", "settings": "cited from earlier work; for effect on second phase of formalin test in presence of A1AR antagonist 29: with 29 (DPCPX) 3 mg/kg ip"}, "[3]": {"target": "T1, hA1AR (Homo sapiens, UniProt P30542)", "T1 sequence (P30542 1-326)": "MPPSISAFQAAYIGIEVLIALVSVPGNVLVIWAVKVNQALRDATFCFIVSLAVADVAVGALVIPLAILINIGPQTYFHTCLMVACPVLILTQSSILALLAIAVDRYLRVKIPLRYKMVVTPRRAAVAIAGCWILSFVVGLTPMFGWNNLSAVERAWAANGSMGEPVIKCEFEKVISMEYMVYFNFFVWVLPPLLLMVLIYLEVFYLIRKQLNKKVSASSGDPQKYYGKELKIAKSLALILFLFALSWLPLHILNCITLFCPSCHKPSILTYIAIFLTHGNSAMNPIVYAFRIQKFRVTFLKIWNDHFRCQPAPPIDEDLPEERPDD", "settings": "cited from earlier work"}, "[4]": {"system": "mouse A1AR", "settings": "cited from earlier work"}, "[5]": {"target": "T2, A2B ARs (Homo sapiens, UniProt P29275)", "T2 sequence (P29275 1-332)": "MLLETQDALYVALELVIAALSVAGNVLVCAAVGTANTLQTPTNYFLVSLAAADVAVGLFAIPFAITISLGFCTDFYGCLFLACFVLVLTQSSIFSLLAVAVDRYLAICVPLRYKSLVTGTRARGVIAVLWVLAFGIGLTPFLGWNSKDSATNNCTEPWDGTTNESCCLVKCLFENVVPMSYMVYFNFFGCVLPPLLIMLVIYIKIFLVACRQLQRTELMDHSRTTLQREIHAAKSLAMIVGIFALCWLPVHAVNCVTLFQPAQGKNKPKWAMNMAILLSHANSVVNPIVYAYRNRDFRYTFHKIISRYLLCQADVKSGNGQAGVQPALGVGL", "test": "Stimulation of adenylyl cyclase activity", "assay_type": "biochemical", "in_short": "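Crude membranes came from CHO cells stably transfected with human A2B receptor, from a single high-speed spin. They were resuspended in 50 mM Tris/HCl, pH 7.4, and used immediately. Stimulation of adenylyl cyclase activity gave agonist EC50. […] Values are geometric means with 95% confidence intervals (n ≥ 3).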"}, "[6]": {"target": "T2, A2B ARs", "settings": "hA2B; ref Petrelli et al.[7]; cited from earlier work"}, "[7]": {"target": "hA2A receptor (Homo sapiens, UniProt P29274)", "sequence (P29274 whole entry)": "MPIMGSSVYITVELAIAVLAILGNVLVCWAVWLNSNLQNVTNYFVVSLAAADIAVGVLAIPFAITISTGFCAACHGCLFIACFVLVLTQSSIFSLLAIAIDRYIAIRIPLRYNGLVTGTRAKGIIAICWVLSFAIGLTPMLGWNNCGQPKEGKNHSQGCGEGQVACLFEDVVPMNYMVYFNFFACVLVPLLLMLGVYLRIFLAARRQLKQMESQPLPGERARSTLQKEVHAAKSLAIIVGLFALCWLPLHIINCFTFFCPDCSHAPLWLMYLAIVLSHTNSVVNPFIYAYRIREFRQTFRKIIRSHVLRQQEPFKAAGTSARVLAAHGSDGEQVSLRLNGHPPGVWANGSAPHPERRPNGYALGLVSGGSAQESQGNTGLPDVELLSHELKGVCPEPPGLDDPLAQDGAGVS", "settings": "ref Petrelli et al.[7]; cited from earlier work"}}, "note": "Entries after “also recorded” stand apart in the source; their conditions may differ. Read-outs that look alike come from different tables or passages of the source."}
{"smiles": "O[C@@H]1[C@H](O)[C@@H](CCl)O[C@H]1n1cnc2c(NC3C[C@@H]4CC[C@@H]3C4)ncnc21", "note": "(mixture of isomers) [Compound 28, 5′-chloro-5′-deoxy-N^6-(±)-endo-norborn-2-yl)adenosine]", "values": [{"measurement": "effect of the combination of 28 and 31 in formalin test", "setting": "[1]", "result": "showed greater effects when combined in reducing both the first and the second phases of formalin test"}, {"measurement": "effect on second phase of formalin-induced hyperalgesia", "setting": "[2]; 1–2 mg/kg ip", "result": "inhibited the second phase of formalin-induced hyperalgesia in a dose-dependent manner"}, {"measurement": "effect on second phase of formalin test in presence of A1AR antagonist 29", "setting": "[2]", "result": "blocked"}, {"measurement": "selectivity hA1AR vs hA3AR", "setting": "[3]", "result": "~ 2600 fold"}, {"measurement": "selectivity mouse A1AR vs A3AR", "setting": "[4]", "result": "~ 10 000 fold"}]}
{"smiles": "CCn1nnc([C@H]2O[C@@H](n3cnc4c(NC5CC5)ncnc43)C(O)C2O)n1", "note": "(stereo in doubt) [Compound 1, (2R,3S,4R,5R)-2-(6-(Cyclopropylamino)-9H-purin-9-yl)-5-(2-ethyl-2H-tetrazol-5-yl)tetrahydrofuran-3,4-diol]", "values": [{"measurement": "functional behaviour at hA2B receptor", "setting": "[5]", "result": "partial A2BAR agonists"}]}
{"smiles": "CCn1nnc([C@H]2O[C@@H](n3cnc4c(NCC5CC5)ncnc43)C(O)C2O)n1", "note": "(stereo in doubt) [Compound 3, (2R,3S,4R,5R)-2-(6-((Cyclopropylmethyl)amino)-9H-purin-9-yl)-5-(2-ethyl-2H-tetrazol-5-yl)tetrahydrofuran-3,4-diol]", "values": [{"measurement": "functional behaviour at hA2B receptor", "setting": "[5]", "result": "partial A2BAR agonists"}]}
{"smiles": "CCn1nnc([C@H]2O[C@@H](n3cnc4c(NCc5cccc(F)c5)ncnc43)C(O)C2O)n1", "note": "(stereo in doubt) [Compound 9, (2R,3R,4S,5R)-2-(2-Ethyl-2H-tetrazol-5-yl)-5-(6-((3-fluorobenzyl)amino)-9H-purin-9-yl)tetrahydrofuran-3,4-diol]", "values": [{"measurement": "functional behaviour at hA2B receptor", "setting": "[5]", "result": "partial A2BAR agonists"}]}
{"smiles": "CCn1nnc([C@H]2O[C@@H](n3cnc4c(NCc5cccc(Cl)c5)ncnc43)C(O)C2O)n1", "note": "(stereo in doubt) [Compound 11, (2R,3S,4R,5R)-2-(6-((3-Chlorobenzyl)amino)-9H-purin-9-yl)-5-(2-ethyl-2H-tetrazol-5-yl)tetrahydrofuran-3,4-diol]", "values": [{"measurement": "effect on formalin-induced nociceptive behavior", "setting": "[1]; 0.5–1.0 mg/kg ip, 10 min before formalin, P < 0.005", "result": "reduced the late nociceptive behavior induced by formalin in a dose-dependent manner"}]}
{"smiles": "CCn1nnc([C@H]2O[C@@H](n3cnc4c(NC)nc(Cl)nc43)[C@H](O)[C@@H]2O)n1", "note": "[Compound 23]", "values": [{"measurement": "efficacy (pag, partial agonist % efficacy) A2B", "setting": "[6]", "result": 75, "unit": "%"}]}
{"smiles": "CCn1nnc([C@H]2O[C@@H](n3cnc4c(NCc5cccc(I)c5)nc(Cl)nc43)[C@H](O)[C@@H]2O)n1", "note": "[Compound 26]", "values": [{"measurement": "effect on formalin-induced nociceptive behavior", "setting": "[1]; highest dose tested 1 mg/kg ip, 10 min before formalin", "result": "inactive"}, {"measurement": "efficacy (pag, partial agonist % efficacy) A2A", "setting": "[7]", "result": 75, "unit": "%"}, {"measurement": "efficacy (pag, partial agonist % efficacy) A2B", "setting": "[6]", "result": 76, "unit": "%"}]}
{"smiles": "C[C@@]1(O)[C@H](O)[C@@H](CO)O[C@H]1n1cnc2c(NC3CCCC3)nc(Cl)nc21", "note": "[Compound 27, 2-chloro-2′-C-methyl-N^6-cyclopentyladenosine]", "values": [{"measurement": "effect on second phase of formalin-induced hyperalgesia", "setting": "[2]; 2.5–5 mg/kg ip", "result": "inhibited the second phase of formalin-induced hyperalgesia in a dose-dependent manner"}, {"measurement": "effect on second phase of formalin test in presence of A1AR antagonist 29", "setting": "[2]", "result": "blocked"}]}
{"smiles": "CNC(=O)[C@H]1O[C@@H](n2cnc3c(NCc4cccc(I)c4)nc(Cl)nc32)[C@H](O)[C@@H]1O", "note": "[Compound 31, 2-chloro-N^6-(3-iodobenzyl)-5′-N-methylcarboxamidoadenosine]", "values": [{"measurement": "effect of the combination of 22 and 31 in formalin test", "setting": "[1]; 22 0.3 mg/kg ip + 31 1 mg/kg ip, 10 min before formalin, P < 0.005", "result": "completely erased the second phase and reduced the first phase of formalin-induced nociceptive behavior; also recorded: reduced completely the nocifensive behavior in both the first and the second phases of formalin test"}, {"measurement": "effect of the combination of 28 and 31 in formalin test", "setting": "[1]", "result": "showed greater effects when combined in reducing both the first and the second phases of formalin test"}]}
